In ChEMBL document CHEMBL3244414, “Structure-activity relationships among the O-acyl derivatives of leucomycin. Correlation of minimal inhibitory concentrations with binding to Escherichia coli ribosomes” (J Med Chem, 1977):
≈ marks a conversion by molar mass, not a printed value.

Legend:
Bacterial 70S ribosome = test: (§1) Displacement of [14C]erythromycin from Escherichia coli ribosomes after 30 mins by scintillation spectrometer analysis
In short: (§2)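 NH4Cl-washed E. coli ribosomes with [14C]erythromycin A and varied competitor concentrations in 0.01 M Tris-HCl pH 7.2, 0.1 M KCl, 0.004 M MgCl2, 0.01 M NH4Cl. Incubated 30 min at 24 °C, stopped by dilution in cold Tris/KCl/MgCl2 buffer, membrane-filtered, washed three times, dried, scintillation counted. Reports the concentration giving 50% inhibition of binding.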

[1] = target: Bacterial 70S ribosome (Bacteria) (UniProt P0A7V0+P60723+P0AG67+P0A7R5+P0A7R9+P0A7S3+P0A7S9+P0AG59+P0ADZ4+P0A7T3+P0AG63+P0A7T7+P0A7U3+P0A7U7+P68679+P0A7V3+P0A7V8+P0A7W1+P02358+P02359+P0A7W7+P0A7X3+P0A7J3+P0A7J7+P0AA10+P0ADY3+P02413+P0ADY7+P0AG44+P0C018+P0A7K6+P0A7L0+P0A7L3+P0AG48+P61175+P0ADZ0+P60624+P68919+P0A7L8+P0A7M2+P0A7M6+P60422+P0AG51+P0A7N1+P0A7M9+P0A7N4+P0A7N9+P0A7P5+P0A7Q1+Q2EEQ2+P0A7Q6+P60438+P62399+P0AG55+P0A7K2); test: as §1; in short: as §2
Klebsiella pneumoniae = test: Antimicrobial activity against Klebsiella pneumoniae ATCC 10031 by agar dilution method; format: functional; settings: Klebsiella pneumoniae, ATCC 10031; read-out: MIC
In short: (§3)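 Read-out is the minimal inhibitory concentration, found by agar dilution against the named strain.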

Bacillus spizizenii = test: Antimicrobial activity against Bacillus subtilis ATCC 6633 by agar dilution method; format: functional; settings: Bacillus spizizenii, ATCC 6633; read-out: MIC; in short: as §3
Staphylococcus aureus = test: Antimicrobial activity against Staphylococcus aureus ATCC 6538P by agar dilution method; format: functional; settings: Staphylococcus aureus, ATCC 6538P; read-out: MIC; in short: as §3

Compound | IC50 (Bacterial 70S ribosome) [µM] | pK50 [1] | MIC (Klebsiella pneumoniae) [µg/mL] | MIC (Bacillus spizizenii) [µg/mL] | MIC (Staphylococcus aureus) [µg/mL]
CO[C@@H]1[C@@H](O[C@@H]2O[C@H](C)[C@@H](O[C@H]3C[C@@](C)(O)[C@@H](OC(=O)CC(C)C)[C@H](C)O3)[C@H](N(C)C)[C@H]2OC(=O)CCC(=O)O)[C@@H](CC=O)C[C@@H](C)[C@@H](O)/C=C/C=C/C[C@@H](C)OC(=O)C[C@H]1OC(C)=O | 3.5 | 5.5 | 25 (≈ 26.9 µM) | 1.6 (≈ 1.72 µM) | 1.6 (≈ 1.72 µM)
CCCC(=O)O[C@H]1[C@H](C)O[C@@H](O[C@H]2[C@H](N(C)C)[C@@H](OC(C)=O)[C@H](O[C@H]3[C@@H](CC=O)C[C@@H](C)[C@@H](OC(C)=O)/C=C/C=C/C[C@@H](C)OC(=O)C[C@@H](OC(C)=O)[C@@H]3OC)O[C@@H]2C)C[C@@]1(C)O | 33.1 | 4.5 | 100 (≈ 111 µM) | 1.6 (≈ 1.78 µM) | 1.6 (≈ 1.78 µM)
CO[C@H]1C(O)CC(=O)O[C@H](C)C/C=C/C=C/[C@H](OC(C)=O)[C@H](C)C[C@H](CC=O)[C@@H]1O[C@@H]1O[C@H](C)[C@@H](O[C@H]2C[C@@](C)(O)[C@@H](O)[C@H](C)O2)[C@H](N(C)C)[C@H]1O (single isomer, unassigned) | 2.8 | 5.6 | 100 (≈ 134 µM) | 3.1 (≈ 4.17 µM) | 6.3 (≈ 8.47 µM)
CCCC(=O)O[C@H]1[C@H](C)O[C@@H](O[C@H]2[C@H](N(C)C)[C@@H](O)[C@H](O[C@H]3[C@@H](CC=O)C[C@@H](C)[C@@H](O)/C=C/C=C/C[C@@H](C)OC(=O)C[C@@H](OC(C)=O)[C@@H]3OC)O[C@@H]2C)C[C@@]1(C)O | 1.2 | 5.9 | 50 (≈ 61.4 µM) | 1.6 (≈ 1.97 µM) | 0.8 (≈ 0.983 µM)
CCCC(=O)O[C@H]1/C=C/C=C/C[C@@H](C)OC(=O)C[C@@H](O)[C@H](OC)[C@@H](O[C@@H]2O[C@H](C)[C@@H](O[C@H]3C[C@@](C)(O)[C@@H](OC(=O)CCC)[C@H](C)O3)[C@H](N(C)C)[C@H]2O)[C@@H](CC=O)C[C@H]1C | 0.9 | 6 | 50 (≈ 59.4 µM) | 1.6 (≈ 1.9 µM) | 1.6 (≈ 1.9 µM)
CCCC(=O)O[C@H]1[C@H](C)O[C@@H](O[C@H]2[C@H](N(C)C)[C@@H](O)[C@H](O[C@H]3[C@@H](CC=O)C[C@@H](C)[C@@H](OC(=O)CC)/C=C/C=C/C[C@@H](C)OC(=O)C[C@@H](O)[C@@H]3OC)O[C@@H]2C)C[C@@]1(C)O | 1.7 | 5.8 | 50 (≈ 60.4 µM) | 0.8 (≈ 0.966 µM) | 1.6 (≈ 1.93 µM)
CCCC(=O)O[C@H]1/C=C/C=C/C[C@@H](C)OC(=O)C[C@@H](OC(C)=O)[C@H](OC)[C@@H](O[C@@H]2O[C@H](C)[C@@H](O[C@H]3C[C@@](C)(O)[C@@H](OC(=O)CC(C)C)[C@H](C)O3)[C@H](N(C)C)[C@H]2O)[C@@H](CC=O)C[C@H]1C | 1.9 | 5.7 | 100 (≈ 111 µM) | 1.6 (≈ 1.78 µM) | 3.1 (≈ 3.45 µM)
CO[C@@H]1[C@@H](O[C@@H]2O[C@H](C)[C@@H](O[C@H]3C[C@@](C)(O)[C@@H](OC(=O)CC(C)C)[C@H](C)O3)[C@H](N(C)C)[C@H]2O)[C@@H](CC=O)C[C@@H](C)[C@@H](OC(=O)C(Cl)Cl)/C=C/C=C/C[C@@H](C)OC(=O)C[C@H]1OC(C)=O | 1.4 | 5.9 | 50 (≈ 53.3 µM) | 0.8 (≈ 0.852 µM) | 1.6 (≈ 1.7 µM)
CO[C@@H]1[C@@H](O[C@@H]2O[C@H](C)[C@@H](O[C@H]3C[C@@](C)(O)[C@@H](OC(=O)CC(C)C)[C@H](C)O3)[C@H](N(C)C)[C@H]2O)[C@@H](CC=O)C[C@@H](C)[C@@H](OC(C)=O)/C=C/C=C/C[C@@H](C)OC(=O)C[C@H]1OC(C)=O | 1.3 | 5.9 | 50 (≈ 57.5 µM) | 1.6 (≈ 1.84 µM) | 1.6 (≈ 1.84 µM)
CO[C@@H]1[C@@H](O[C@@H]2O[C@H](C)[C@@H](O[C@H]3C[C@@](C)(O)[C@@H](O)[C@H](C)O3)[C@H](N(C)C)[C@H]2O)[C@@H](CC=O)C[C@@H](C)[C@@H](O)/C=C/C=C/C[C@@H](C)OC(=O)C[C@H]1OC(C)=O | 10.7 | 5 | 100 (≈ 134 µM) | 6.3 (≈ 8.47 µM) | 12.5 (≈ 16.8 µM)
CCCC(=O)O[C@H]1[C@H](C)O[C@@H](O[C@H]2[C@H](N(C)C)[C@@H](OC(=O)CCC(=O)O)[C@H](O[C@H]3[C@@H](CC=O)C[C@@H](C)[C@@H](OC(=O)CCC(=O)O)/C=C/C=C/C[C@@H](C)OC(=O)C[C@@H](O)[C@@H]3OC)O[C@@H]2C)C[C@@]1(C)O | 2.8 | 5.6 | 50 (≈ 51.4 µM) | 3.1 (≈ 3.19 µM) | 6.3 (≈ 6.48 µM)
CO[C@@H]1[C@@H](O[C@@H]2O[C@H](C)[C@@H](O[C@H]3C[C@@](C)(O)[C@@H](OC(=O)CC(C)C)[C@H](C)O3)[C@H](N(C)C)[C@H]2O)[C@@H](CC=O)C[C@@H](C)[C@@H](OC(=O)C(C)C)/C=C/C=C/C[C@@H](C)OC(=O)C[C@H]1OC(C)=O | 2 | 5.7 | 100 (≈ 111 µM) | 0.8 (≈ 0.891 µM) | 3.1 (≈ 3.45 µM)
CO[C@@H]1[C@@H](O[C@@H]2O[C@H](C)[C@@H](O[C@H]3C[C@@](C)(O)[C@@H](OC(=O)CC(C)C)[C@H](C)O3)[C@H](N(C)C)[C@H]2O)[C@@H](CC=O)C[C@@H](C)[C@@H](OC(=O)CCC(=O)O)/C=C/C=C/C[C@@H](C)OC(=O)C[C@H]1OC(C)=O | 3.4 | 5.5 | 100 (≈ 108 µM) | 3.1 (≈ 3.34 µM) | 3.1 (≈ 3.34 µM)
CO[C@@H]1[C@@H](O[C@@H]2O[C@H](C)[C@@H](O[C@H]3C[C@@](C)(O)[C@@H](OC(=O)CC(C)C)[C@H](C)O3)[C@H](N(C)C)[C@H]2O)[C@@H](CC=O)C[C@@H](C)[C@@H](OC(C)=O)/C=C/C=C/C[C@@H](C)OC(=O)C[C@H]1O | 1.1 | 6 | 50 (≈ 60.4 µM) | 0.8 (≈ 0.966 µM) | 1.6 (≈ 1.93 µM)
CCC(=O)O[C@H]1/C=C/C=C/C[C@@H](C)OC(=O)C[C@@H](O)[C@H](OC)[C@@H](O[C@@H]2O[C@H](C)[C@@H](O[C@H]3C[C@@](C)(O)[C@@H](O)[C@H](C)O3)[C@H](N(C)C)[C@H]2O)[C@@H](CC=O)C[C@H]1C | 4 | 5.4 | 100 (≈ 132 µM) | 3.1 (≈ 4.09 µM) | 6.3 (≈ 8.31 µM)
CO[C@@H]1[C@@H](O[C@@H]2O[C@H](C)[C@@H](O[C@H]3C[C@@](C)(O)[C@@H](OC(=O)CC(C)C)[C@H](C)O3)[C@H](N(C)C)[C@H]2O)[C@@H](CC=O)C[C@@H](C)[C@@H](OC(=O)CCl)/C=C/C=C/C[C@@H](C)OC(=O)C[C@H]1OC(C)=O | 1.7 | 5.8 | 50 (≈ 55.3 µM) | 0.4 (≈ 0.442 µM) | 0.8 (≈ 0.884 µM)
CC[C@H]1OC(=O)[C@H](C)[C@@H](O[C@H]2C[C@@](C)(OC)[C@@H](O)[C@H](C)O2)[C@H](C)[C@@H](O[C@@H]2O[C@H](C)C[C@H](N(C)C)[C@H]2O)[C@](C)(O)C[C@@H](C)C(=O)[C@H](C)[C@@H](O)[C@]1(C)O [ERYTHROMYCIN] | 0.75 | 6.1 | 6.3 (≈ 8.58 µM) | 0.2 (≈ 0.273 µM) | 0.4 (≈ 0.545 µM)
CCCC(=O)O[C@H]1[C@H](C)O[C@@H](O[C@H]2[C@H](N(C)C)[C@@H](OC(=O)CCC(=O)O)[C@H](O[C@H]3[C@@H](CC=O)C[C@@H](C)[C@@H](O)/C=C/C=C/C[C@@H](C)OC(=O)C[C@@H](O)[C@@H]3OC)O[C@@H]2C)C[C@@]1(C)O | 1.9 | 5.7 | 100 (≈ 115 µM) | 0.8 (≈ 0.917 µM) | 1.6 (≈ 1.83 µM)
CCCC(=O)O[C@H]1[C@H](C)O[C@@H](O[C@H]2[C@H](N(C)C)[C@@H](O)[C@H](O[C@H]3[C@@H](CC=O)C[C@@H](C)[C@@H](OC(=O)CCl)/C=C/C=C/C[C@@H](C)OC(=O)C[C@@H](O)[C@@H]3OC)O[C@@H]2C)C[C@@]1(C)O | 0.9 | 6 | 25 (≈ 29.5 µM) | 0.4 (≈ 0.471 µM) | 1.6 (≈ 1.89 µM)
